Laboratory results: PMC5012948 (ChemMedChem, 2016)
Where “and” joins values, the source holds several entries; their conditions need not be identical. Equal values may be shown once. Read-outs that look alike come from different tables or passages of the source.

Legend:
[1] = tested on: S. aureus (Newman strain); test: S. aureus cell growth inhibition; format: cell-based, Staphylococcus aureus
[2] = tested on: S. aureus; test: Synergy/antagonism two-drug combination assay; format: cell-based, Staphylococcus aureus
Outline: (§1)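 Checkerboard-style two-drug combinations of the test compound with antibiotics. Conversely, the test compound ran as a 3× gradient, 40 μg/mL to 18 ng/mL, with each antibiotic at half its MIC. New MICs came from Gompertz fits.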

[3] = tested on: B. subtilis; test: Synergy/antagonism two-drug combination assay; format: cell-based, Bacillus subtilis; settings: 10 + sulfamethoxazole
Outline: as §1

[4] = tested on: B. subtilis and S. aureus; test: Synergy/antagonism assays, average FICI over both organisms; format: cell-based; settings: drugs in combination with 10, both organisms, n = 24
Outline: as §1

[5] = target: SaHepPPS (Staphylococcus aureus, UniProt Q2FYG6); test: biochemical; format: biochemical; settings: for Kd: substrate inhibition at high substrate concentrations
[6] = tested on: coupling enzymes (phosphatase and purine nucleoside phosphorylase); test: Control: inhibition of the coupling enzymes by high FPP and IPP; format: biochemical
[7] = tested on: human FPPS; settings: cited from earlier work

**Q.** Which “IC50 for S. aureus cell growth inhibition” value [1] does the source give for `CCCCCCCCCCCCC[n+]1ccn(CC(P(=O)([O-])O)P(=O)(O)O)c1` (centres unmarked) [compound 10] here?
**A.** The value was 7 µg/mL.

**Q.** And the FICI ([2]; 10 + ampicillin)?
**A.** Its FICI is 1.40.

**Q.** And the FICI ([2]; 10 + tetracycline)?
**A.** The FICI was 1.85.

**Q.** And the FICI [3]?
**A.** Its FICI is 1.73.

**Q.** What about the FICIavg [4] of the same molecule?
**A.** Its FICIavg is 1.43 ± 0.37.

**Q.** With `CC(C)=CCC/C(C)=C/CC/C(C)=C/CO[P@@](=O)(O)OP(=O)(O)O` (stereo in doubt) [FPP, farnesyl diphosphate] as the molecule, how does the Kd ([5]; Kd (dissociation constant for the inhibitory SES ternary complex)) read?
**A.** The Kd was 35 µM and ~35 µM.

**Q.** What about the “inhibition of the coupling enzymes” value [6] of the same molecule?
**A.** Its value is “this is not the case”.

**Q.** Which results are given for `O=P(O)(O)C(O)(Cn1ccnc1)P(=O)(O)O` [compound 15, zoledronate]?
**A.** IC50 [5]: ~100 µM; activity against human FPPS [7]: potent activity

**Q.** For `C=C(C)CCOP(=O)(O)OP(=O)(O)O` [IPP, isopentenyl diphosphate], which Kd ([5]; read-out: Kd (dissociation constant for the inhibitory SES ternary complex)) is on record?
**A.** Its Kd is 300 ± 40 µM.

**Q.** And the “inhibition of the coupling enzymes” value [6]?
**A.** The value was “this is not the case”.

**Q.** With `CC(C)=CCC/C(C)=C/CC/C(C)=C/CC/C(C)=C/COP(=O)(O)OP(=O)(O)O` [GGPP, geranylgeranyl diphosphate] as the molecule, how does the Km ([5]; GGPP as substrate) read?
**A.** Its Km is 652 µM.

**Q.** What about the Vmax ([5]; GGPP as substrate) of the same molecule?
**A.** The Vmax was 2.2 µM/min.

**Q.** What about the “substrate-inhibition effect at high concentrations” value ([5]; high concentrations) of the same molecule?
**A.** Its value is “did not exhibit the substrate-inhibition effect”.
